Screening data from PubChem BioAssay.
Compounds with a hit are over-represented: about 1.1% of the library has one in this group of screens.
DSG3 Ab inh: inhibitors of pemphigus antibody binding to DSG3, primary screen, biochemical, bead-based, flow cytometry, scFv-GFP. DSG3-coupled beads, scFv-anti-DSG3-GFP binding; hits give low values. binding (percent of control), % at 10 µM. hit rate 0.48% among 310,000. AID 588358, 2011;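 active = binding more than 3 SD below its plate's average and above zero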;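 also: hits lower antibody fragment binding to DSG3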
Target sequence (P32926 whole entry, looked up, the tested form may be a part): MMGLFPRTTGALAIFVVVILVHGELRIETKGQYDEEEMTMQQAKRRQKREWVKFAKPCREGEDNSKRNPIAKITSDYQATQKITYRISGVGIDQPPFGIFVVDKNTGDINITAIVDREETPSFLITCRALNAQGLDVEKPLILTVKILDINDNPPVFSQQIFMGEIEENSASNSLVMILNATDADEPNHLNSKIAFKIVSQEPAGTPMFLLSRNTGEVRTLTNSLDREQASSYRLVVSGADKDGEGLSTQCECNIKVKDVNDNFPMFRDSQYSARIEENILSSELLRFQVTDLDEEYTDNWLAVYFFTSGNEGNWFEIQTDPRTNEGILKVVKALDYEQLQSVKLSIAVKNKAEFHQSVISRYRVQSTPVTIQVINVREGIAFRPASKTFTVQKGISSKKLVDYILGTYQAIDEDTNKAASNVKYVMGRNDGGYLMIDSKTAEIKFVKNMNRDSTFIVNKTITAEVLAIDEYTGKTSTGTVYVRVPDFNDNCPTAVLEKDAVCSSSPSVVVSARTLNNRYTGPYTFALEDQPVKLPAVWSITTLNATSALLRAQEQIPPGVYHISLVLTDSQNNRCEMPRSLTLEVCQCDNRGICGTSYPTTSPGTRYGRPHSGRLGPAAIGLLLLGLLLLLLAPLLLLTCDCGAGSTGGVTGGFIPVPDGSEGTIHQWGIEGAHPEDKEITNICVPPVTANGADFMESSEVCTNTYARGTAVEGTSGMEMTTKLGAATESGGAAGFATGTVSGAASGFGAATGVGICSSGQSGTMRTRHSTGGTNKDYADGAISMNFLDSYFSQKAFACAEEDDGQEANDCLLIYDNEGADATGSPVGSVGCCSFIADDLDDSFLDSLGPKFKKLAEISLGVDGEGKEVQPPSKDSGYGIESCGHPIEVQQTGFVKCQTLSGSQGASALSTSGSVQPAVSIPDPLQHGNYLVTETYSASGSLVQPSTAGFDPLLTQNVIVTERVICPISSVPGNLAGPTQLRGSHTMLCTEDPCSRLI
GSH fluor: compound fluorescence on glutathione beads, profiling panel, artefact control, biophysical, 488/530 nm, flow cytometry. hit rate 0.25% among 190,000. fluorescence (KMESF) at 10 µM. GSH beads flow cytometry, compound fluorescence 488/530 nm; hits give high values; in the data active = fluorescence above about 89;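 also: glutathione beads carrying GST-tagged Bcl family fusion proteins plus one bare bead set; values are compound well signal with DMSO vehicle wells as background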
Avidin bead fluor: green autofluorescence of compounds with avidin beads – biophysical, 488/530 nm, flow cytometry, artefact control, profiling panel | compound fluorescence 488/530 nm; hits give high values | fluorescence (KMESF) at 10 µM | hit rate 0.38% among 220,000 | AID 1775, 2009; in the data active = fluorescence above about 47
Arrestin-AP2 inh: inhibitors of beta-arrestin/AP2 binding, primary screen, biochemical, GPCR trafficking, flow cytometry | inhibition, % at 10 µM | hit rate 0.31% among 340,000 | beta-arrestin 1 C-terminal peptide binding to AP2 beta2-adaptin appendage (human) | AID 504490, 2011 | FITC-arrestin peptide / GST-AP2 beads; AP2 beta2 appendage carries R879A mutation;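 active = inhibition above a set limit, near 3 SD of compounds lacking own fluorescence, cut at about 54% in these data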;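 also: plate controls were DMSO wells for no effect and 5 µM unlabelled arrestin peptide for full effect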
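system = GST-tagged AP2 beta2-adaptin appendage (R879A) on 4 µm glutathione beads | reagent = FITC-labelled arrestin peptide probe, 50 nM final | schedule = compound with beads 12 min RT, then probe 1 h RT | signal = HyperCyt-sampled flow cytometry, FL1 channel, ex 488/em 535 nm | read-out = percent response from loss of bead-bound FITC fluorescence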
* marks the source's active call; other numbers are inactive results; · = not tested or not shown.

SMILES	DSG3 Ab inh	GSH fluor	Avidin bead fluor	Arrestin-AP2 inh
Nc1nc(SCc2nnc(SCC(=O)O)n2-c2ccccc2)nc2sc3c(c12)CCCC3	-17.2*	25	40	16.1
Cc1ccccc1-n1nc(C(=O)O)c(C)c(C#N)c1=O	104.2	255*	7	9.2
CCOCCN(C(=O)c1ccccc1Cl)c1cccc(C)c1C	97.2	·	85*	-25.9
CCCCn1c(N)c(N(CC(C)C)C(=O)c2ccncc2)c(=O)[nH]c1=O	96.3	·	·	4.4
Cc1ccc(CNC(=O)c2ccc(S(=O)(=O)Nc3c(C)n(C)n(-c4ccccc4)c3=O)cc2)cc1	85.7	·	8	15.0
CCNC(=S)NNc1nnc(-c2ccccc2)c(-c2ccccc2)n1	102.4	·	·	2.8
CC1=CC2=NC(=O)/C(=C\c3ccc(-c4ccc(Cl)cc4)o3)C(=N)N2O1	·	9	208*	·
CCCCOc1cccc(C2/C(=C(/O)c3ccc4c(c3)CC(C)O4)C(=O)C(=O)N2CCN2CCOCC2)c1 (stereo not given)	105.6	·	·	45.5
Cc1ccc2nc(-c3ccc(NC(=O)CNC4CC4)cc3)sc2c1	98.7	21	101*	-9.0
CCn1c(SCC(=O)Nc2nc3ccccc3s2)nnc1-c1ccc(Br)cc1	-18.1*	48	5	7.2
O=c1c2cc(F)ccc2sn1-c1ccc(F)cc1	48.6*	·	·	24.3
CC12CCC(C(=Nc3ccc(N=C4C(=O)C5(C)CCC4C5(C)C)cc3)C1=O)C2(C)C	·	·	57*	·
COc1ccc(-c2ccc(-c3nc4c(c(=O)[nH]c(=O)n4Cc4ccccc4)n3C)o2)c([N+](=O)[O-])c1	76.3*	1	7	53.9
CC1CCN(C2(O)C(=O)Nc3ccc(Cl)cc32)CC1 (stereo not given)	103.0	·	·	4.9
Cc1sc(NC(=O)c2cccs2)c(C(=O)OC(C)C)c1C	100.2	102*	5	-2.6
O=C(NCc1ccccc1)c1ccc(Cl)c(NC2=NC3CS(=O)(=O)CC3S2)c1 (stereo not given)	95.6	·	·	-5.8
CC(=O)Nc1ccc(C(=O)Nc2nc(-c3cccnc3)cs2)cc1	·	8	63*	-0.2
O=S(=O)(NCC(c1cccnc1)N1CCN(c2ccc(F)cc2)CC1)c1cc(F)ccc1F (stereo not given)	98.0	17	8	-5.9
O=[N+]([O-])c1ccccc1OC/C(=N\O)c1ccccc1	99.8	·	·	15.3
CCNC(=O)COc1ccc(/C=N/NC(=O)c2cccnc2)cc1OC	96.2	14	9	-4.3
COc1cc2c(cc1OC)C(COc1cc(C)cc(C)c1)N(C(C)=O)CC2 (stereo not given)	104.5	·	·	-3.2
O=C(NCCO)C(=O)c1c(-c2ccccc2)cc2ccccn12	93.7	13	12	0.0
NS(=O)(=O)c1ccc(NS(=O)(=O)c2ccc(NC(=O)c3ccc(-c4ccccc4)cc3)cc2)cc1	85.5	13	373*	5.2
CC(C)c1nnc(NC(=O)C2CCCN2C(=O)Nc2ccc(F)cc2)s1 (stereo not given)	87.8	·	·	2.7
CCOC(=O)c1c[nH]c2c(Cl)ccc(Cl)c2c1=O	·	32	5	-0.7
SMILES	DSG3 Ab inh	GSH fluor	Avidin bead fluor	Arrestin-AP2 inh
Cc1ccc(Sc2ccc(NC(=O)c3ccc(S(C)(=O)=O)cc3Cl)cc2)cc1	-16.3*	53	25	2.2
CC(C)CC1NC(=O)N(CC(=O)Nc2ccc3c(c2)CCC3)C1=O (stereo not given)	95.9	12	27	-0.8
Cc1ccnn1-c1ccc(C(=O)NCc2ccccc2CN2CCOCC2)cc1	100.2	·	·	-4.5
COC(=O)CC1C(=O)NCCN1C(=O)c1c(F)cccc1F (stereo not given)	·	·	·	1.4
Cc1ccsc1C1C2=C(CCCC2=O)Nc2ncnn21 (stereo not given)	93.5	25	14	-0.1
C=CCC(CC(O)COCCC)C(=O)NNC(=S)Nc1ccccc1 (stereo not given)	106.6	·	9	19.1
Cc1cc(C)n2nc3nc(N4CCCC4)nc(-c4ccccc4)c3c2n1	·	9	58*	-13.6
N#C/C(=C/Nc1ccccc1)c1ccsc1	108.3	15	51*	4.7
Cc1ccc(-c2cc(=O)c3cc(F)ccc3[nH]2)cc1	98.5	18	11	4.5
O=C1CCCC2=C1C(c1cccs1)n1ncnc1N2 (stereo not given)	99.7	25	80*	0.7
CN(C1=NC(=O)C(CC(=O)O)S1)c1ccc(O)cc1 (stereo not given)	22.8*	9	21	43.9
Cc1ccc(Cn2nc(C)c(C(=O)NCC(c3ccc(F)cc3)N3CCOCC3)c2Cl)cc1 (stereo not given)	107.5	·	·	-14.3
Cc1ccc(NC(=O)CS(=O)CC(=O)NC(C)CCc2ccco2)cc1Cl (stereo not given)	132.3	26	72*	-4.3
CC(=O)c1c(C)[nH]c(C(=O)OCC(=O)c2c(N)n(C)c(=O)n(C)c2=O)c1C	·	14	12	·
COC(=O)c1cccc(NC(=O)c2nn(C)c(=O)c3ccccc23)c1	·	185*	9	-2.1
c1ccc(-c2cnnc3ccccc23)cc1	103.8	·	·	0.4
COc1ccc(Cl)cc1C(=O)NNC(=O)CCNS(=O)(=O)c1ccccc1	115.7	·	·	-10.8
CCOC(=O)CSc1nc2c(c(=O)n(C)c(=O)n2C)n1CCCc1ccccc1	110.9	269*	7	-5.6
Cc1ccc([N+](=O)[O-])cc1NC(=O)C(C)Sc1nnc(C)n1CC1CCCO1 (stereo not given)	·	·	·	-11.3
CC(=O)Nc1ccccc1NS(=O)(=O)c1ccccc1[N+](=O)[O-]	98.0	10	204*	-2.1
CCOC(=O)Nc1ccc(C)cc1NC(=O)OCC	78.4	13	46	-6.4
COc1cccc(NC(=O)Cc2ccccc2)c1	107.8	6	7	0.6
CCOC(=O)Nc1cc(C)ccc1OC	92.8	27	51*	10.8
CSc1ccccc1NS(=O)(=O)c1ccccc1	109.2	21	48*	4.2
N#C/C(=C\c1ccc(N2CCOCC2)cc1)c1ccccc1	-132.7*	11	14	18.7
SMILES	DSG3 Ab inh	GSH fluor	Avidin bead fluor	Arrestin-AP2 inh
COc1ccc(-n2cc(C(=O)O)c3ccccc3c2=O)cc1	92.9	35	15	30.2
Cc1cc(NC(=O)C2(c3ccccc3)CCCC2)no1	99.7	16	59*	-8.6
Cn1c(O)c(N=NC(=O)CNC(=O)c2ccccc2)c2ccccc21	-36.5*	·	·	-3.8
CC1CCCC(C)N1CCCNC(=O)C(=O)Nc1ccc2nc3n(c(=O)c2c1)CCCCC3 (stereo not given)	102.2	·	·	-1.8
COC(=O)c1cc(/C=C/c2ccccc2)on1	-26.6*	9	10	6.6
Cc1nnc(SCC(=O)N2CCCCC2)n1CC1CCCO1 (stereo not given)	104.4	94*	4	1.1
CCCOc1ccc(C(CC(=O)O)NC(=O)c2sc3ccccc3c2Cl)cc1 (stereo not given)	103.0	16	8	-14.9
C/C(=N\Nc1ccc(S(=O)(=O)Nc2ccccc2)cc1[N+](=O)[O-])c1ccc(N2CCOCC2)cc1	76.5*	16	11	15.4
O=C(Cn1nnc2ccccc21)c1ccc(Br)cc1	13.0*	·	5	30.6
